Test results reported in ChEMBL document CHEMBL4732106, “Paracetamol analogues conjugated by FAAH induce TRPV1-mediated antinociception without causing acute liver toxicity” (Eur J Med Chem, 2021).
The source made the active and inactive calls. The calls are words filed in the database; no cut-off is given here.

Tests used:
[1] = Prodrug conversion in FAAH+/+ mouse brain assessed as N-arachidonoyl conjugate level per g protein at 100 mg/kg, ip measured after 20 mins by LC-MS/MS analysis; assay type: ADME, organism-based; set-up: unit: pmol/g protein; conditions: in vivo
Procedure, shortened: (§1)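 FAAH+/+ and FAAH-/- mice (both sexes) received the primary amine i.p. in saline (sometimes with 5% DMSO). Brains were collected 20 min later, frozen, and homogenized in Tris/EDTA/ascorbate with 10 μM MAFP. N-arachidonoyl conjugates were quantified by positive-ion LC-MS/MS and normalized to protein.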

[2] = Hepatotoxicity in C57BL/6 mouse assessed as change in ALT level at 300 mg/kg, ip measured after 12 hrs; assay type: toxicity, organism-based; conditions: in vivo
Procedure, shortened: (§2)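 Male C57BL/6 mice (8 weeks) were fasted 12–16 h, then given 300 mg kg⁻¹ i.p. in saline. At 12 h, blood was taken for serum ALT/AST (automated analyser). The left medial liver lobe was fixed in 4% formaldehyde, cryosectioned at 10 μm and stained with H&E. The ALT/AST ratio was tested against 1. Mean ± SEM, n = 6–7.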

[3] = Hepatotoxicity in C57BL/6 mouse assessed as centrilobular necrosis at 300 mg/kg, ip measured after 12 hrs by H and E staining based microscopic analysis; assay type: toxicity, organism-based; conditions: in vivo; procedure, shortened: as §2
Mus musculus [4] = test: Antipyretic activity against LPS-induced C57BL/6 mouse model of hyperthermia assessed as PGE2 level in diencephalon at 30 mg/kg, ip measured after 40 mins by LC-MS/MS analysis relative to control; assay type: functional
Procedure, shortened: (§3)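 Male C57BL/6 mice got LPS (E. coli O111:B4, 100 μg kg⁻¹ i.p.) or saline, then 3 h later the drug i.p. in Ringer's acetate vehicle. Diencephalon was taken 40 min later and homogenized in Tris/EDTA/ascorbate with 10 μM MAFP and 100 μM ibuprofen. Prostanoids were quantified by negative-ion LC-MS/MS and expressed as % of LPS + vehicle. n = 6.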

Mus musculus [5] = test: Antipyretic activity against LPS-induced C57BL/6 mouse model of hyperthermia assessed as 6-keto-PGF1alpha level in diencephalon at 30 mg/kg, ip measured after 40 mins by LC-MS/MS analysis relative to control; assay type: functional; procedure, shortened: as §3
Mus musculus [6] = test: Antipyretic activity against LPS-induced C57BL/6 mouse model of hyperthermia assessed as reduction in body temperature at 30 mg/kg, ip measured after 75 mins; assay type: functional, organism-based
Procedure, shortened: (§4)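 Male C57BL/6 mice carried telemetry and recovered ≥1 week before use, housed at 29 °C ambient (near-thermoneutral). LPS 100 μg kg⁻¹ i.p. or saline was given, then drug or Ringer's acetate vehicle i.p. 3 h later. Core temperature was recorded continuously and analysed at the nadir time point. n = 4–9 per group.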

Mus musculus [7] = test: Antipyretic activity against LPS-induced C57BL/6 mouse model of hyperthermia assessed as PGF2alpha level in diencephalon at 30 mg/kg, ip measured after 40 mins by LC-MS/MS analysis relative to control; assay type: functional; procedure, shortened: as §3
[8] = Prodrug conversion in FAAH-/- mouse brain assessed as N-arachidonoyl conjugate level per g protein at 100 mg/kg, ip measured after 20 mins by LC-MS/MS analysis; assay type: ADME, organism-based; set-up: unit: pmol/g protein; conditions: in vivo; procedure, shortened: as §1
[9] = Prodrug conversion in FAAH-/- mouse brain assessed as N-arachidonoyl conjugate level per g protein at 0.1 mM measured after 20 mins by LC-MS/MS analysis; assay type: ADME, tissue-based; conditions: in vitro, 100 µM
Procedure, shortened: (§5)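 Brains from FAAH+/+ or FAAH-/- mice were homogenized in ice-cold 10 mM Tris with 1 mM EDTA and 0.3 mM ascorbic acid. Aliquots were incubated with 0.1 mM primary amine for 20 min at 37 °C with stirring. Reactions were stopped with cold acetone containing AM404-d4 internal standard, and conjugates were measured by LC-MS/MS. n = 5–7.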

[10] = target: T1, Fatty-acid amide hydrolase 1 (Mus musculus, UniProt O08914); test: Substrate activity at FAAH in FAAH+/+ mouse brain assessed as N-arachidonoyl conjugate level per g protein at 0.1 mM measured after 20 mins by LC-MS/MS analysis; assay type: ADME, tissue-based; conditions: 100 µM; procedure, shortened: as §5
T1 sequence (O08914 whole entry): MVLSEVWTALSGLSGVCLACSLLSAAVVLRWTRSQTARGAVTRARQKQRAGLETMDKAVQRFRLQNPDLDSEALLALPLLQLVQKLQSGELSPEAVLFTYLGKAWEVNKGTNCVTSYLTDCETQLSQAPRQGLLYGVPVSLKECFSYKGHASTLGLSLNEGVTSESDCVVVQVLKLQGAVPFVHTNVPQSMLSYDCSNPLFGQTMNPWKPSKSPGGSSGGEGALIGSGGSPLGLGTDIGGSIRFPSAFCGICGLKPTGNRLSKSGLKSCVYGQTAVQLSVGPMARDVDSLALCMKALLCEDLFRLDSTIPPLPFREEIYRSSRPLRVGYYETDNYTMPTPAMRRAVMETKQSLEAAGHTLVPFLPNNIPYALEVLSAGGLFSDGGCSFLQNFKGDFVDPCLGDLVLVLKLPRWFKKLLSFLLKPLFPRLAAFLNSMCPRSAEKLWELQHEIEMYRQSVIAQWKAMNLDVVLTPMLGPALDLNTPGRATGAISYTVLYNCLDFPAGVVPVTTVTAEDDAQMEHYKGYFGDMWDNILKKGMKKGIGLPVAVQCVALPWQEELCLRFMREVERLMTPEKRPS

Mus musculus [11] = test: Hepatotoxicity in C57BL/6 mouse assessed as change in ALT/AST ratio at 300 mg/kg, ip measured after 12 hrs; assay type: functional; procedure, shortened: as §2
Mus musculus [12] = test: Antipyretic activity against LPS-induced C57BL/6 mouse model of hyperthermia assessed as TXB2 level in diencephalon at 30 mg/kg, ip measured after 40 mins by LC-MS/MS analysis relative to control; assay type: functional; procedure, shortened: as §3
[13] = Inhibition of prostanoid synthesis in FAAH-/- mouse assessed as PGF2alpha level in diencephalon at 150 mg/kg, ip measured after 40 mins by LC-MS/MS analysis relative to control; assay type: functional; set-up: scale not given: the % may be the effect or the level left
Procedure, shortened: (§6)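 In a separate set, FAAH+/+ (n = 10–11) and FAAH-/- (n = 5) mice received LPS 100 μg kg⁻¹ i.p., then paracetamol 150 mg kg⁻¹ i.p. 3 h later. Diencephalic PGE2, PGF2α, 6-keto-PGF1α and TXB2 were measured by negative-ion LC-MS/MS and expressed as % of febrile vehicle-treated animals. Values below the detection limit were set to 1/4 of that limit.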

Mus musculus [14] = test: Antipyretic activity against LPS-induced C57BL/6 mouse model of hyperthermia assessed as 6-keto-PGF1alpha level in diencephalon at 100 mg/kg, ip measured after 40 mins by LC-MS/MS analysis relative to control; assay type: functional; procedure, shortened: as §3
[15] = Inhibition of prostanoid synthesis in FAAH+/+ mouse assessed as PGE2 level in diencephalon at 150 mg/kg, ip measured after 40 mins by LC-MS/MS analysis relative to control; assay type: functional; set-up: scale not given: the % may be the effect or the level left; procedure, shortened: as §6
[16] = Inhibition of prostanoid synthesis in FAAH+/+ mouse assessed as TXB2 level in diencephalon at 150 mg/kg, ip measured after 40 mins by LC-MS/MS analysis relative to control; assay type: functional; set-up: scale not given: the % may be the effect or the level left; procedure, shortened: as §6
[17] = Inhibition of prostanoid synthesis in FAAH+/+ mouse assessed as PGF2alpha level in diencephalon at 150 mg/kg, ip measured after 40 mins by LC-MS/MS analysis relative to control; assay type: functional; set-up: scale not given: the % may be the effect or the level left; procedure, shortened: as §6
[18] = Inhibition of prostanoid synthesis in FAAH-/- mouse assessed as 6-keto-PGF1alpha level in diencephalon at 150 mg/kg, ip measured after 40 mins by LC-MS/MS analysis relative to control; assay type: functional; set-up: scale not given: the % may be the effect or the level left; procedure, shortened: as §6
Mus musculus [19] = test: Antipyretic activity against LPS-induced C57BL/6 mouse model of hyperthermia assessed as PGE2 level in diencephalon at 100 mg/kg, ip measured after 40 mins by LC-MS/MS analysis relative to control; assay type: functional; procedure, shortened: as §3
Mus musculus [20] = test: Antipyretic activity against LPS-induced C57BL/6 mouse model of hyperthermia assessed as TXB2 level in diencephalon at 100 mg/kg, ip measured after 40 mins by LC-MS/MS analysis relative to control; assay type: functional; procedure, shortened: as §3
[21] = Inhibition of prostanoid synthesis in FAAH-/- mouse assessed as TXB2 level in diencephalon at 150 mg/kg, ip measured after 40 mins by LC-MS/MS analysis relative to control; assay type: functional; set-up: scale not given: the % may be the effect or the level left; procedure, shortened: as §6
Mus musculus [22] = test: Antipyretic activity against LPS-induced C57BL/6 mouse model of hyperthermia assessed as PGF2alpha level in diencephalon at 100 mg/kg, ip measured after 40 mins by LC-MS/MS analysis relative to control; assay type: functional; procedure, shortened: as §3
Mus musculus [23] = test: Antipyretic activity against LPS-induced C57BL/6 mouse model of hyperthermia assessed as reduction in body temperature at 100 mg/kg, ip measured after 75 mins; assay type: functional, organism-based; procedure, shortened: as §4
[24] = Inhibition of prostanoid synthesis in FAAH+/+ mouse assessed as 6-keto-PGF1alpha level in diencephalon at 150 mg/kg, ip measured after 40 mins by LC-MS/MS analysis relative to control; assay type: functional; set-up: scale not given: the % may be the effect or the level left; procedure, shortened: as §6
[25] = Inhibition of prostanoid synthesis in FAAH-/- mouse assessed as PGE2 level in diencephalon at 150 mg/kg, ip measured after 40 mins by LC-MS/MS analysis relative to control; assay type: functional; set-up: scale not given: the % may be the effect or the level left; procedure, shortened: as §6

Compound: Nc1ccc(O)cc1 [4-AMINOPHENOL]
- Drug metabolism [1]: 1002 pmol
- Activity [2]: Non-Toxic
- Activity [3]: Non-Toxic
- Activity (Mus musculus [4]): 44%
- Activity (Mus musculus [5]): 60%
- Activity (Mus musculus [6]): inactive
- Activity (Mus musculus [7]): 81%
- Drug metabolism [8]: 24 pmol
- Drug metabolism [9]: 0.05 nmol/g
- Drug metabolism [10]: 8.8 nmol/g
- Ratio (Mus musculus [11]): >1
- Activity (Mus musculus [12]): 60%

Compound: CC(=O)Nc1ccc(O)cc1 [ACETAMINOPHEN]
- Activity [13]: 10%
- Activity (Mus musculus [14]): 17%
- Activity [15]: 8%
- Activity [2]: Toxic
- Activity [3]: Toxic
- Activity [16]: 25%
- Activity [17]: 19%
- Activity [18]: 12%
- Activity (Mus musculus [19]): 13%
- Activity (Mus musculus [20]): 36%
- Activity [21]: 18%
- Activity (Mus musculus [22]): 18%
- Activity (Mus musculus [23]): Active
- Activity [24]: 15%
- Activity [25]: 9%
